Data published in ChEMBL document CHEMBL3576819, “Design, synthesis, biological evaluation and molecular docking studies of phenylpropanoid derivatives as potent anti-hepatitis B virus agents” (Eur J Med Chem, 2015).

Columns and labels:
Hepatitis B virus [1] = experiment: Antiviral activity against Hepatitis B virus infected in human HepG2.2.15 cells assessed as cell survival at 150 uM after 9 days (reference value: 100%); type: functional; settings: HepG2 2.2.15, 216 h
Summary of the method: (§1)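 HepG2.2.15 cells (MEM, 10% FBS, 380 µg/ml G418, 37 °C, 5% CO2) seeded at 1×10^5 cells/ml, cultured 24 h, then exposed to various drug concentrations; drug-containing medium renewed every 3 d. OD read at 450 nm after 9 days; percent cell death calculated; CC50 = concentration killing 50% of cells. Means of at least two experiments.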

Hepatitis B virus [2] = experiment: Antiviral activity against Hepatitis B virus infected in human HepG2.2.15 cells assessed as inhibition of HBeAg secretion at 150 uM after 3 days by ELISA; type: functional; settings: HepG2 2.2.15, 72 h
Summary of the method: (§2)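 HepG2.2.15 cells (MEM, 10% FBS, 380 µg/ml G418) seeded at 1×10^5 cells/ml, held 24 h at 37 °C, then treated with various drug concentrations; medium with drug renewed every 3 d for up to 9 d. Culture medium sampled on days 3, 6 and 9, stored at -20 °C, and assayed for secreted antigen. Lamivudine as positive control; IC50 = 50% inhibition of secretion; means of at least two experiments.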

Hepatitis B virus [3] = experiment: Antiviral activity against Hepatitis B virus infected in human HepG2.2.15 cells assessed as inhibition of HBeAg secretion at 300 uM after 3 days by ELISA; type: functional; settings: HepG2 2.2.15, 72 h; summary of the method: as §2
Hepatitis B virus [4] = experiment: Antiviral activity against Hepatitis B virus infected in human HepG2.2.15 cells assessed as inhibition of HBeAg secretion at 37.5 uM after 6 days by ELISA; type: functional; settings: HepG2 2.2.15, 144 h; summary of the method: as §2
[5] = Selectivity index, ratio of CC50 for human HepG2.2.15 cells to IC50 for Hepatitis B virus infected in human HepG2.2.15 cells assessed as inhibition of HBeAg secretion; type: functional
Summary of the method: (§3)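 Selectivity index computed as CC50/IC50, with CC50 from cell death of HepG2.2.15 cells after 9 days of treatment (OD 450 nm) and IC50 from 50% inhibition of HBeAg or HBsAg secretion in the same cells; medium with drug renewed every 3 d.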

Hepatitis B virus [6] = experiment: Antiviral activity against Hepatitis B virus infected in human HepG2.2.15 cells assessed as inhibition of HBsAg secretion at 75 uM after 9 days by ELISA; type: functional; settings: HepG2 2.2.15, 216 h; summary of the method: as §2
Hepatitis B virus [7] = experiment: Antiviral activity against Hepatitis B virus infected in human HepG2.2.15 cells assessed as inhibition of HBsAg secretion at 150 uM after 3 days by ELISA; type: functional; settings: HepG2 2.2.15, 72 h; summary of the method: as §2
[8] = Selectivity index, ratio of CC50 for human HepG2.2.15 cells to IC50 for Hepatitis B virus infected in human HepG2.2.15 cells assessed as inhibition of HBsAg secretion; type: functional; summary of the method: as §3
Hepatitis B virus [9] = experiment: Antiviral activity against Hepatitis B virus infected in human HepG2.2.15 cells assessed as inhibition of HBsAg secretion at 75 uM after 6 days by ELISA; type: functional; settings: HepG2 2.2.15, 144 h; summary of the method: as §2
Hepatitis B virus [10] = experiment: Antiviral activity against Hepatitis B virus infected in human HepG2.2.15 cells assessed as cell survival at 37.5 uM after 9 days (reference value: 100%); type: functional; settings: HepG2 2.2.15, 216 h; summary of the method: as §1
Hepatitis B virus [11] = experiment: Antiviral activity against Hepatitis B virus infected in human HepG2.2.15 cells assessed as inhibition of HBsAg secretion at 37.5 uM after 6 days by ELISA; type: functional; settings: HepG2 2.2.15, 144 h; summary of the method: as §2
Hepatitis B virus [12] = experiment: Antiviral activity against Hepatitis B virus infected in human HepG2.2.15 cells assessed as inhibition of HBsAg secretion at 300 uM after 3 days by ELISA; type: functional; settings: HepG2 2.2.15, 72 h; summary of the method: as §2
Hepatitis B virus [13] = experiment: Antiviral activity against Hepatitis B virus infected in human HepG2.2.15 cells assessed as inhibition of HBsAg secretion at 75 uM after 3 days by ELISA; type: functional; settings: HepG2 2.2.15, 72 h; summary of the method: as §2
Hepatitis B virus [14] = experiment: Antiviral activity against Hepatitis B virus infected in human HepG2.2.15 cells assessed as inhibition of HBeAg secretion at 150 uM after 6 days by ELISA; type: functional; settings: HepG2 2.2.15, 144 h; summary of the method: as §2
Hepatitis B virus [15] = experiment: Antiviral activity against Hepatitis B virus infected in human HepG2.2.15 cells assessed as inhibition of HBsAg secretion at 300 uM after 9 days by ELISA; type: functional; settings: HepG2 2.2.15, 216 h; summary of the method: as §2
Hepatitis B virus [16] = experiment: Antiviral activity against Hepatitis B virus infected in human HepG2.2.15 cells assessed as cell survival at 300 uM after 9 days (reference value: 100%); type: functional; settings: HepG2 2.2.15, 216 h; summary of the method: as §1
Hepatitis B virus [17] = experiment: Antiviral activity against Hepatitis B virus infected in human HepG2.2.15 cells assessed as inhibition of HBsAg secretion by ELISA; type: functional, organism-based; settings: HepG2 2.2.15; summary of the method: as §2
Hepatitis B virus [18] = experiment: Antiviral activity against Hepatitis B virus infected in human HepG2.2.15 cells assessed as inhibition of HBeAg secretion at 75 uM after 6 days by ELISA; type: functional; settings: HepG2 2.2.15, 144 h; summary of the method: as §2
Hepatitis B virus [19] = experiment: Antiviral activity against Hepatitis B virus infected in human HepG2.2.15 cells assessed as inhibition of HBeAg secretion at 37.5 uM after 3 days by ELISA; type: functional; settings: HepG2 2.2.15, 72 h; summary of the method: as §2
Hepatitis B virus [20] = experiment: Antiviral activity against Hepatitis B virus infected in human HepG2.2.15 cells assessed as inhibition of HBeAg secretion at 150 uM after 9 days by ELISA; type: functional; settings: HepG2 2.2.15, 216 h; summary of the method: as §2
Hepatitis B virus [21] = experiment: Antiviral activity against Hepatitis B virus infected in human HepG2.2.15 cells assessed as inhibition of HBeAg secretion by ELISA; type: functional, organism-based; settings: HepG2 2.2.15; summary of the method: as §2
Hepatitis B virus [22] = experiment: Antiviral activity against Hepatitis B virus infected in human HepG2.2.15 cells assessed as cell survival at 75 uM after 9 days (reference value: 100%); type: functional; settings: HepG2 2.2.15, 216 h; summary of the method: as §1
Hepatitis B virus [23] = experiment: Antiviral activity against Hepatitis B virus infected in human HepG2.2.15 cells assessed as inhibition of HBeAg secretion at 300 uM after 9 days by ELISA; type: functional; settings: HepG2 2.2.15, 216 h; summary of the method: as §2
Hepatitis B virus [24] = experiment: Antiviral activity against Hepatitis B virus infected in human HepG2.2.15 cells assessed as inhibition of HBsAg secretion at 150 uM after 6 days by ELISA; type: functional; settings: HepG2 2.2.15, 144 h; summary of the method: as §2
Hepatitis B virus [25] = experiment: Antiviral activity against Hepatitis B virus infected in human HepG2.2.15 cells assessed as inhibition of HBsAg secretion at 300 uM after 6 days by ELISA; type: functional; settings: HepG2 2.2.15, 144 h; summary of the method: as §2
Hepatitis B virus [26] = experiment: Antiviral activity against Hepatitis B virus infected in human HepG2.2.15 cells assessed as inhibition of HBeAg secretion at 300 uM after 6 days by ELISA; type: functional; settings: HepG2 2.2.15, 144 h; summary of the method: as §2
Hepatitis B virus [27] = experiment: Antiviral activity against Hepatitis B virus infected in human HepG2.2.15 cells assessed as inhibition of HBsAg secretion at 37.5 uM after 9 days by ELISA; type: functional; settings: HepG2 2.2.15, 216 h; summary of the method: as §2
Hepatitis B virus [28] = experiment: Antiviral activity against Hepatitis B virus infected in human HepG2.2.15 cells assessed as inhibition of HBsAg secretion at 37.5 uM after 3 days by ELISA; type: functional; settings: HepG2 2.2.15, 72 h; summary of the method: as §2
[29] = Cytotoxicity against human HepG2.2.15 cells assessed as cell death after 9 days by MTT assay; type: cell-based, HepG2 2.2.15; summary of the method: as §1
Hepatitis B virus [30] = experiment: Antiviral activity against Hepatitis B virus infected in human HepG2.2.15 cells assessed as inhibition of HBeAg secretion at 75 uM after 9 days by ELISA; type: functional; settings: HepG2 2.2.15, 216 h; summary of the method: as §2
Hepatitis B virus [31] = experiment: Antiviral activity against Hepatitis B virus infected in human HepG2.2.15 cells assessed as inhibition of HBsAg secretion at 150 uM after 9 days by ELISA; type: functional; settings: HepG2 2.2.15, 216 h; summary of the method: as §2
Hepatitis B virus [32] = experiment: Antiviral activity against Hepatitis B virus infected in human HepG2.2.15 cells assessed as inhibition of HBeAg secretion at 75 uM after 3 days by ELISA; type: functional; settings: HepG2 2.2.15, 72 h; summary of the method: as §2
Hepatitis B virus [33] = experiment: Antiviral activity against Hepatitis B virus infected in human HepG2.2.15 cells assessed as inhibition of HBeAg secretion at 37.5 uM after 9 days by ELISA; type: functional; settings: HepG2 2.2.15, 216 h; summary of the method: as §2

SMILES	viability at 150 µM (Hepatitis B virus [1]) [%]	inhibition at 150 µM (Hepatitis B virus [2]) [%]	inhibition at 300 µM (Hepatitis B virus [3]) [%]	inhibition at 37.5 µM (Hepatitis B virus [4]) [%]	Ratio CC50/IC50 [5]	inhibition at 75 µM (Hepatitis B virus [6]) [%]	inhibition at 150 µM (Hepatitis B virus [7]) [%]	Ratio CC50/IC50 [8]	inhibition at 75 µM (Hepatitis B virus [9]) [%]	viability at 37.5 µM (Hepatitis B virus [10]) [%]	inhibition at 37.5 µM (Hepatitis B virus [11]) [%]	inhibition at 300 µM (Hepatitis B virus [12]) [%]	inhibition at 75 µM (Hepatitis B virus [13]) [%]	inhibition at 150 µM (Hepatitis B virus [14]) [%]	inhibition at 300 µM (Hepatitis B virus [15]) [%]	viability at 300 µM (Hepatitis B virus [16]) [%]	IC50 (Hepatitis B virus [17]) [µM]	inhibition at 75 µM (Hepatitis B virus [18]) [%]	inhibition at 150 µM (Hepatitis B virus [20]) [%]	IC50 (Hepatitis B virus [21]) [µM]	other results
COc1ccc(/C=C/C(=O)O/N=C/c2cccs2)cc1OC	98.7	11.8	14.3	8.58	1.52	29.3	40.7	2.51	29.6	114	19.8	47.6	28.4	20.4	55	97.7	229	15.3	26.9	378	inhibition at 37.5 µM (Hepatitis B virus [19]): 0.63%; viability at 75 µM (Hepatitis B virus [22]): 101%; inhibition at 300 µM (Hepatitis B virus [23]): 52.3%; inhibition at 150 µM (Hepatitis B virus [24]): 41.2%; inhibition at 300 µM (Hepatitis B virus [25]): 52.6%; inhibition at 300 µM (Hepatitis B virus [26]): 35.4%; inhibition at 37.5 µM (Hepatitis B virus [27]): 20.5%; inhibition at 37.5 µM (Hepatitis B virus [28]): 17.4%; CC50 at 216 h [29]: 574 µM; inhibition at 75 µM (Hepatitis B virus [30]): 22.6%; inhibition at 150 µM (Hepatitis B virus [31]): 42.8%; inhibition at 75 µM (Hepatitis B virus [32]): 7.04%; inhibition at 37.5 µM (Hepatitis B virus [33]): 18.6%
COc1cc(/C=C/C(=O)O/N=C/c2cccs2)cc(OC)c1OC	92.6	11.3	15.3	17.1	4.1	30.9	35.6	4.36	30.6	100	21.9	44.7	26.3	28.2	57.7	79.9	197	20.9	46.3	209	viability at 75 µM (Hepatitis B virus [22]): 93.4%; inhibition at 300 µM (Hepatitis B virus [23]): 55.1%; inhibition at 150 µM (Hepatitis B virus [24]): 44.4%; inhibition at 300 µM (Hepatitis B virus [25]): 56%; inhibition at 300 µM (Hepatitis B virus [26]): 33.1%; inhibition at 37.5 µM (Hepatitis B virus [27]): 24.8%; inhibition at 37.5 µM (Hepatitis B virus [28]): 17.1%; CC50 at 216 h [29]: 857 µM; inhibition at 75 µM (Hepatitis B virus [30]): 31.6%; inhibition at 150 µM (Hepatitis B virus [31]): 46.4%; inhibition at 75 µM (Hepatitis B virus [32]): 8.64%; inhibition at 37.5 µM (Hepatitis B virus [33]): 20.6%
